Test results published in PubChem BioAssay AID624014 (Broad Institute, 2012).
Values joined by “and” are separate entries in the source; they are usually repeats but may differ in a detail not shown here. Equal values may be shown once.

Each molecule was assayed on Candida glabrata growth in glycerol medium, OD600, 48 h (assay: single-agent C. glabrata growth inhibition on glycerol, dose response, glycerol medium, OD600, dry powder, set 4 (AID 624014)).
Method in brief: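 Material: Candida glabrata yeast cells, whole-organism growth assay; Compound dosing: pin-transferred compounds; Times: compound exposure 48 h at 30 °C, static, humidified; Technique: absorbance at 600 nm (OD600) as growth measure; Control set: amphotericin B at 10 µM as positive control.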

| Compound | AC50 |
| --- | --- |
| CCOC(=O)N1C(=O)C2(CCCCC2)N(c2ccc(C#N)cc2)C1=S | 0.0278 µM |
| CC1/C=C/C=C\C=C\C=C\C=C\C=C\C=C\C(O[C@H]2OC(C)C(O)C(N)C2O)CC2OC(O)(CC(O)CC(O)C(O)CCC(O)CC(O)CC(=O)OC(C)C(C)C1O)CC(O)C2C(=O)O (stereo partly drawn) | 0.602 µM |
| CCOC(=O)N1C(=O)C2(CCCCC2)N(c2ccc(F)cc2)C1=S | 0.00616 µM |
| CCOC(=O)N1C(=O)C2(CCCCC2)N(c2ccccc2)C1=S | 0.0194 µM |
| C/C=C/[C@@H]1[C@H]2C[C@@H](C)CC[C@@H]2C(C)=C[C@H]1C(=O)c1c(O)c(-c2ccc(O)cc2)c[nH]c1=O | 2.45 µM |
| CCOC(=O)N1C(=O)C2(CCCCC2)N(c2ccc(C)cc2)C1=S | 0.0318 µM and 0.0224 µM |
| CCOC(=O)N1C(=O)C2(CCCCC2)N(c2ccc(Cl)cc2)C1=S | 0.0138 µM |
| CCOC(=O)N1C(=O)C2(CCCCC2)N(c2cccc(C)c2)C1=S | 0.0239 µM |
